Calls of active or inactive are those of the source. Unless noted, no cut-off for these calls is given here.
Tests used:
CFBE41o- [1] = assay: Antiproliferative activity against human CFBE41o- cells harbouring CFTR F508del mutant/HS-YFP at 5 uM incubated for 48 hrs; type: toxicity, cell-based
Method in brief: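 Cells plated at 5000/well and treated after 6 h with compound (5 μM) or DMSO. Cell-covered area was followed by the YFP signal over 48 h on a high-content imager. Means ± SEM, n = 6. Three independent experiments; ANOVA with Dunnett test.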

CFBE41o- [2] = assay: Induction of apoptosis in human CFBE41o- cells assessed as increase in apoptosis at 100 uM incubated for 24 hrs by Hoechst 33342 and propidium iodide staining based analysis; type: toxicity, cell-based
Method in brief: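 Cells were plated at 10,000/well and treated after 6 h with compound (5, 20, 100 μM), VX-809 (1 μM), MG132 (50 μM) or DMSO for 24 h. Hoechst 33342 counted total nuclei and propidium iodide counted apoptotic nuclei, by high-content imaging. Means ± SEM; ANOVA with Dunnett test.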

[3] = test system: Cystic fibrosis transmembrane conductance regulator (Homo sapiens), P13569 [F508del]; assay: Corrector activity at CFTR F508del mutant in human CFBE41o- cells assessed as rescue of CFTR mutant at 10 uM incubated for 24 hrs in presence of VX-445 by Western blot analysis; type: cell-based
Sequence of Cystic fibrosis transmembrane conductance regulator (Homo sapiens), P13569 [F508del] (P13569 as listed by the source): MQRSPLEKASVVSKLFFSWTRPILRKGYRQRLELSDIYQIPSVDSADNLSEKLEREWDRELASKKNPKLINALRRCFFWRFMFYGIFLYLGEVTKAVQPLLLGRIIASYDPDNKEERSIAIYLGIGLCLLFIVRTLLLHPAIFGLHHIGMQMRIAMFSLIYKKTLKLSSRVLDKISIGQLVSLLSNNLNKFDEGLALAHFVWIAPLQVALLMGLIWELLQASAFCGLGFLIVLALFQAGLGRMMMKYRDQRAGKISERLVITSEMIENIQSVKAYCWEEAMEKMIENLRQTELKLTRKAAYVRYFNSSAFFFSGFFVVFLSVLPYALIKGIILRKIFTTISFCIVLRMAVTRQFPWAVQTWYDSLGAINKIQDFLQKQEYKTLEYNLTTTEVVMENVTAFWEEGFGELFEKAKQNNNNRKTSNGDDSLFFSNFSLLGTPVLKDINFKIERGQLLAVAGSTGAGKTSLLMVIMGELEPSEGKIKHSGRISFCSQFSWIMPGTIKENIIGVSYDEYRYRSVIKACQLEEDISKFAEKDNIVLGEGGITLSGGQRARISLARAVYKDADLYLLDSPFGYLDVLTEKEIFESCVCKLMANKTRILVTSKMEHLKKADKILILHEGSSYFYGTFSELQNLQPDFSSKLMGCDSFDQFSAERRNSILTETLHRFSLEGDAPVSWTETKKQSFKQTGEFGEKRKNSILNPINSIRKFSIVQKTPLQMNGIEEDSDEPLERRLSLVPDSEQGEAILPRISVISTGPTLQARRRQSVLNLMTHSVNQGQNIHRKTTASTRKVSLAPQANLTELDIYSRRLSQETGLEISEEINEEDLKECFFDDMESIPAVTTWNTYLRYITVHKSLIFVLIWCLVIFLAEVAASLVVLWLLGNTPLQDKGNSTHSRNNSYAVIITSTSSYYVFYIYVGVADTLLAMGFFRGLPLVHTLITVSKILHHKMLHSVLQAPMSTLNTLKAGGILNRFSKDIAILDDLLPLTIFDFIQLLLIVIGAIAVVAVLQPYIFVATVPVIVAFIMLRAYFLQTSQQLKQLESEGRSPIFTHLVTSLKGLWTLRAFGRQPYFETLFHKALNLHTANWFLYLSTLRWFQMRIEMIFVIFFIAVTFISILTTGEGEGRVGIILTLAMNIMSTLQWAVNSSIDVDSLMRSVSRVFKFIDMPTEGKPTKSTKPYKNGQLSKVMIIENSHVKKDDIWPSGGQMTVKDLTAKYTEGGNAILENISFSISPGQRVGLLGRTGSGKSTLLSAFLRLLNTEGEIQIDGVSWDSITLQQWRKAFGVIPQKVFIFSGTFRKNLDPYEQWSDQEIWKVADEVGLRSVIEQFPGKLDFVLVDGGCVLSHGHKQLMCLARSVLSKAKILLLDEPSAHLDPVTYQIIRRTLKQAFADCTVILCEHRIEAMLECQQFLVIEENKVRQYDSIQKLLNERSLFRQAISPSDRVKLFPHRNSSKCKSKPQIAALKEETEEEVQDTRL

[4] = test system: Cystic fibrosis transmembrane conductance regulator (Homo sapiens), P13569 [F508del]; assay: Corrector activity at CFTR F508del mutant in human CFBE41o- cells assessed as decrease in accumulation of ubiquitylated CFTR at 10 uM incubated for 24 hrs in presence of VX-445 by Western blot analysis; type: cell-based
Method in brief: (§1)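 Confluent CFBE41o– F508del cells were treated 24 h, with MG-132 (10 μM) or DMSO in the last 4 h. Lysate (600 μg protein) was immunoprecipitated with rabbit anti-CFTR (2 μg, 1 h RT) and protein A/G beads, then eluted reducing. Samples ran on 4–15% gradient SDS-PAGE and were western blotted. Bands were read by chemiluminescence, with densitometry of ubiquitylated CFTR.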

[5] = Aggregation property of the compound in PBS buffer at pH 7.5 by 1D 1H-NMR analysis; type: physicochemical
Method in brief: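 Solubility by 1H 1D NMR and aggregation by WaterLOGSY at 298 K in PBS pH 7.5 with 1 μM ZnCl2, 1 mM DTT, 10% D2O, 1% DMSO-d6. Theoretical concentrations 20, 50 and 100 μM, with 200 μM 4-trifluoromethyl benzoic acid as internal reference. WaterLOGSY: mixing time 1.7 s, relaxation delay 2 s, 256 scans.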

CFBE41o- [6] = assay: Induction of autophagy in human CFBE41o- cells harbouring CFTR F508del mutant assessed as increase in number of autophagic vacuoles at 5 uM incubated for 24 hrs by confocal microscopy based analysis; type: functional, cell-based
Method in brief: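 CFBE41o– F508del/HS-YFP cells (50,000/well) were treated 24 h with compound (5 μM), VX-809 (1 μM) or DMSO. SAR405 (2 μM) and torin1 (20 nM) were added near the end of incubation. Cells were then loaded with 50 μM MDC in PBS for 10 min at 37 °C, washed, and imaged. MDC spot number was normalized to control. n = 3; ANOVA with Dunnett test.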

[7] = target: T1, Cystic fibrosis transmembrane conductance regulator (Homo sapiens, UniProt P13569, F508DEL); assay: Corrector activity at CFTR F508del mutant in human CFBE41o- cells incubated for 25 mins by microplate reader based analysis; type: cell-based
T1 sequence (P13569 as listed by the source): as above
Method in brief: (§2)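 CFBE41o– cells stably expressing F508del-CFTR and HS-YFP were treated 24 h after seeding; DMSO and VX-809 (1 μM) served as controls. Cells were stimulated 25 min with forskolin (20 μM) plus VX-770 (1 μM). YFP was read for 2 s before and 12 s after iodide injection. Initial slope came from an exponential fit of the final 11 s. Three independent experiments.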

[8] = test system: Cystic fibrosis transmembrane conductance regulator (Homo sapiens), P13569 [F508del]; assay: Corrector activity at CFTR F508del mutant in human CFBE41o- cells assessed as increase in CFTR mutant activity at 5 uM in presence of VX-809 incubated for 24 hrs; type: cell-based; method in brief: as §2
[9] = test system: Cystic fibrosis transmembrane conductance regulator (Homo sapiens), P13569 [F508del]; assay: Corrector activity at CFTR F508del mutant in human CFBE41o- cells assessed as increase in CFTR mutant activity at 5 uM in presence of VX-445 incubated for 24 hrs; type: cell-based; method in brief: as §2
[10] = target: T1, Cystic fibrosis transmembrane conductance regulator; assay: Corrector activity at CFTR F508del mutant in human CFBE41o- cells coexpressing HS-YFP incubated for 25 mins by microplate reader based analysis; type: cell-based; method in brief: as §2
[11] = test system: Cystic fibrosis transmembrane conductance regulator (Homo sapiens), P13569 [F508del]; assay: Corrector activity at CFTR F508del mutant in human CFBE41o- cells assessed as appearance of CFTR mutant forms at 10 uM incubated for 4 hrs by Western blot analysis; type: cell-based
[12] = test system: Cystic fibrosis transmembrane conductance regulator (Homo sapiens), P13569 [F508del]; assay: Corrector activity at CFTR F508del mutant in human CFBE41o- cells assessed as decrease in accumulation of ubiquitylated CFTR at 10 uM incubated for 4 hrs in presence of MG-132 by Western blot analysis; type: cell-based; method in brief: as §1
[13] = test system: Cystic fibrosis transmembrane conductance regulator (Homo sapiens), P13569 [F508del]; assay: Corrector activity at CFTR F508del mutant in human CFBE41o- cells assessed as rescue of CFTR mutant at 3 uM incubated for 24 hrs in presence of VX-661 by Western blot analysis; type: cell-based
[14] = test system: Cystic fibrosis transmembrane conductance regulator (Homo sapiens), P13569 [F508del]; assay: Corrector activity at CFTR F508del mutant in human CFBE41o- cells assessed as decrease in accumulation of ubiquitylated CFTR at 3 uM incubated for 24 hrs in presence of VX-661 by Western blot analysis; type: cell-based; method in brief: as §1
[15] = target: E3 ubiquitin-protein ligase RNF5 (Homo sapiens) (UniProt Q99942); assay: Binding affinity to recombinant human RNF5 (1 to 117 residues) expressed in Escherichia coli BL21(DE3) at 50 uM by Microscale thermophoresis analysis
Sequence of E3 ubiquitin-protein ligase RNF5 (Homo sapiens) (Q99942 whole entry, the tested form may be a part): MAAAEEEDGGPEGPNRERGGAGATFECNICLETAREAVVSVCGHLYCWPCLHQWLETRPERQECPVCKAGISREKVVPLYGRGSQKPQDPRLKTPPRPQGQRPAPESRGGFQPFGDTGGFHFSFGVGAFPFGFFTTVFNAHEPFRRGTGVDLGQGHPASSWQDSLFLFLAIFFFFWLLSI
Method in brief: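 Human RNF5 aa 1–117 was expressed GST-tagged in E. coli BL21(DE3) with 0.2 mM IPTG for 5 h at 37 °C. It was purified on glutathione resin, TEV-cleaved, and RED-NHS labelled (5 nM). Binding check was run in PBS with 0.05% Tween-20, 0.1% PEG-8000 and 1 μM ZnCl2, ± 1 mM DTT, at ≤5% DMSO. Medium MST power, 20% excitation.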

In the case of Cc1ns/c(=N\C(=N\c2ccccc2)c2ccccc2)n1Cc1ccccc1Cl, the Activity (CFBE41o- [1]) is reported as “Non-Toxic” and the Activity (CFBE41o- [2]) is reported as “Toxic”.
For CC(C)(CO)c1cc2cc(NC(=O)C3(c4ccc5c(c4)OC(F)(F)O5)CC3)c(F)cc2n1C[C@@H](O)CO, the Activity [3] was “Active” and the Activity [4] was “Active”.
In the case of Cc1ns/c(=N\C(=N\c2ccccc2)c2ccncc2)n1Cc1ccccc1, the Activity [5] is reported as “Not Active”, the Activity (CFBE41o- [1]) is reported as “Non-Toxic” and the Activity (CFBE41o- [6]) is reported as “inactive”.
For Cc1ns/c(=N\C(=N\c2ccccc2)c2ccccc2)n1-c1ccccc1, the Activity [5] was “Not Active”, the Activity (CFBE41o- [1]) was “Non-Toxic” and the Activity (CFBE41o- [2]) was “Toxic”. For the same compound, the Activity (CFBE41o- [6]) was “inactive”.
With Cc1ns/c(=N\C(=N\c2ccccc2)c2ccccc2)n1Cc1cccc(N(C)C)c1 the Activity (CFBE41o- [1]) was “Non-Toxic”.
In the case of Cc1ns/c(=N\C(=N\c2ccccc2)c2ccccc2)n1Cc1cccc(Cl)c1, the Activity (CFBE41o- [1]) is reported as “Non-Toxic”.
With Cc1ns/c(=N\C(=N\c2ccccc2)c2ccccc2)n1Cc1ccccc1N the Activity [5] was “Not Active”, the Activity (CFBE41o- [1]) was “Non-Toxic” and the Activity (CFBE41o- [2]) was “Toxic”.
In the case of Cc1ns/c(=N\C(=N\c2ccccc2)c2ccccc2)n1Cc1ccccc1, the Activity [5] is reported as “Not Active”, the Activity (CFBE41o- [1]) is reported as “Non-Toxic” and the Activity (CFBE41o- [6]) is reported as “Active”. The EC50 [7] was 2600 nM, the Activity [8] was “Active” and the Activity [9] was “Active”.
For Cc1ns/c(=N\C(=N\c2ccccc2)c2ccccc2)n1Cc1cccc(O)c1, the Activity [5] was “Not Active”, the Activity (CFBE41o- [1]) was “Non-Toxic” and the Activity (CFBE41o- [2]) was “Toxic”. It also gave an EC50 [10] of 1600 nM.
In the case of Cc1ns/c(=N\C(=N\c2ccccc2)c2ccccc2)n1Cc1ccc(F)cc1, the Activity (CFBE41o- [1]) is reported as “Non-Toxic” and the Activity (CFBE41o- [6]) is reported as “inactive”.
For CC(C)C[C@@H](C=O)NC(=O)[C@H](CC(C)C)NC(=O)[C@H](CC(C)C)NC(=O)OCc1ccccc1, the Activity [11] was “Active” and the Activity [12] was “inactive”.
With Cc1nn(C)cc1S(=O)(=O)NC(=O)c1ccc(-n2ccc(OCC(C)(C)C(F)(F)F)n2)nc1N1C[C@@H](C)CC1(C)C the Activity [13] was “Active” and the Activity [14] was “Active”.
For COc1ccccc1Cn1c(C)ns/c1=N\C(=N\c1ccccc1)c1ccccc1, the Activity (CFBE41o- [1]) was “Non-Toxic” and the Activity (CFBE41o- [2]) was “Toxic”.
With Cc1ns/c(=N\C(=N\c2ccccc2)c2ccccc2)n1Cc1ccc(C(=O)O)cc1 the Activity [5] was “Not Active” and the Activity [15] was “Active”.
